Here are results for one molecule from ChEMBL document CHEMBL1681730, “17,20-lyase inhibitors. Part 4: design, synthesis and structure-activity relationships of naphthylmethylimidazole derivatives as novel 17,20-lyase inhibitors” (Bioorg Med Chem, 2011).

Series [1] addresses T1, Steroid 17-alpha-hydroxylase/17,20 lyase (Homo sapiens, UniProt P05093).
T1 sequence (P05093 whole entry): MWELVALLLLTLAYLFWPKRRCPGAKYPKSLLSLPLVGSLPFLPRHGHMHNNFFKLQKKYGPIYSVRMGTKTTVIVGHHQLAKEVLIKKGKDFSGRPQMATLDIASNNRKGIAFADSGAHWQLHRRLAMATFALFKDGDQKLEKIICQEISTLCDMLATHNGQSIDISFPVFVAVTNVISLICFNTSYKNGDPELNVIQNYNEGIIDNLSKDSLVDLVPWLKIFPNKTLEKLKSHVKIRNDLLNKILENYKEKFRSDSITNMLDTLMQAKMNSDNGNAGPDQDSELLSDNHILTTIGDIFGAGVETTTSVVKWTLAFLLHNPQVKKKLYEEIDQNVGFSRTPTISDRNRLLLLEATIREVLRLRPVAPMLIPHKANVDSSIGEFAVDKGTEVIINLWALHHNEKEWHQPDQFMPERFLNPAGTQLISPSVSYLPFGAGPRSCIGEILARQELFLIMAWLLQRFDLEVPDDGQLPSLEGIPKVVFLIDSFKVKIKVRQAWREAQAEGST
Briefly: Inhibition of 17,20 lyase activity in human. Put shortly: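 Recombinant P450c17 (0.5 pmol) with cytochrome b5 (0.5 pmol) and NADPH-P450 reductase (20.8 ng) in 75 mM phosphate pH 7.4 with 1 mM MgCl2. Substrate 10 nM [1,2-3H]-17α-hydroxypregnenolone, 5 mM NADPH, compound 1–1000 nM. Incubated 15 min at 37 °C, ethyl acetate extraction, DHEA separated from substrate by silica TLC (cyclohexane–ethyl acetate 3:2). IC50 taken as 50% reduction in product.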

The target in another series is Cytochrome P450 2C9 (Homo sapiens, UniProt P11712). As to the kind of experiment: Inhibition of human CYP2C9. Type of series: ADME. The gist of the method: (§1)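 Microsomes from human B-lymphoblastoid cells expressing one CYP isoform, with inhibitor at 3, 10 and 30 µmol/L. Buffer 80 mmol/L phosphate pH 7.4 (Tris-HCl pH 7.4 for CYP2C9) with 10 mmol/L MgCl2 and a NADPH-regenerating system. Inhibitor and substrate preincubated 5 min at 37 °C, then microsomes added to start. Marker reactions: tolbutamide hydroxylation (CYP2C8, CYP2C9), bufuralol 1'-hydroxylation (CYP2D6). Control was methanol alone.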
Cytochrome P450 2C9, sequence (P11712 whole entry, canonical isoform): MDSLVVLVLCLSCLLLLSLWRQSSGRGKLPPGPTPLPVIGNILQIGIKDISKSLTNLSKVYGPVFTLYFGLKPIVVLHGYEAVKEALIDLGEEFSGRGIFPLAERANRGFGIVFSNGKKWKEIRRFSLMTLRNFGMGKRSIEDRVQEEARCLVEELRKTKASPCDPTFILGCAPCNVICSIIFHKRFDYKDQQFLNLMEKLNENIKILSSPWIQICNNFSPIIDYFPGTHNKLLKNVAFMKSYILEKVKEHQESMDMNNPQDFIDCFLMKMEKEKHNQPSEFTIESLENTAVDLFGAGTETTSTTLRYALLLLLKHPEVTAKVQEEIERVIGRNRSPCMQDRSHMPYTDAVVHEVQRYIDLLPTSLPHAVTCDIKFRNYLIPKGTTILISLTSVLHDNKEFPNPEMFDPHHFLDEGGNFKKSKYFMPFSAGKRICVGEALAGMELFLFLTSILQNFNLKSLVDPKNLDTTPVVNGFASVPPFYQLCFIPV

Series [2] in a line: Tmax in Crl:CD(SD)IGS rat at 10 mg/kg, po by HPLC analysis. The following applies: in vivo. Type of series: ADME, organism-based. Details: dose 10 mg/kg, route oral. The gist of the method: (§2)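 Non-fasted male Crl:CD(SD)IGS rats, 8 weeks old, n = 3. Dosed 1 mg/kg iv or 10 mg/kg po. Plasma sampled at 5 (iv only), 10 (iv only), 15, 30 min and 1, 2, 4, 8, 24 h. Plasma deproteinized with acetonitrile, supernatant dried under N2, taken up in mobile phase and analysed by HPLC on an ODS column. […] Mean ± SD.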

The next series concerns the target T2, Cytochrome P450 2C8 (Homo sapiens, UniProt P10632).
T2 sequence (P10632 whole entry): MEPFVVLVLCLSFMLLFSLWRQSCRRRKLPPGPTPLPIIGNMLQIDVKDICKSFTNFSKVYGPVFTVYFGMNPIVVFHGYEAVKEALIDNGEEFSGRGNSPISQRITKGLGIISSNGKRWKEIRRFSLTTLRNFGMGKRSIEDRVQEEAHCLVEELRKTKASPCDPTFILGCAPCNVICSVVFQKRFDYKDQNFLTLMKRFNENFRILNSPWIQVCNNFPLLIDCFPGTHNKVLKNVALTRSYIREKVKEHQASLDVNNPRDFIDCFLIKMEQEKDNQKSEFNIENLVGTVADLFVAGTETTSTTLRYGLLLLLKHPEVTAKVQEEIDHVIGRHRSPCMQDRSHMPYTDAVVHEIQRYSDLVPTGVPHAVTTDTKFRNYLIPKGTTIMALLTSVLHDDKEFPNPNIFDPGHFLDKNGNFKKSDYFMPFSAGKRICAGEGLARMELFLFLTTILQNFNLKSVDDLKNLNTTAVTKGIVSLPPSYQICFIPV
As to the kind of experiment: Inhibition of human CYP2C8. The class given is ADME. Put shortly: as §1

The next series concerns the target T3, Cytochrome P450c11B3 (Rattus norvegicus, UniProt Q64546).
T3 sequence (Q64546 whole entry): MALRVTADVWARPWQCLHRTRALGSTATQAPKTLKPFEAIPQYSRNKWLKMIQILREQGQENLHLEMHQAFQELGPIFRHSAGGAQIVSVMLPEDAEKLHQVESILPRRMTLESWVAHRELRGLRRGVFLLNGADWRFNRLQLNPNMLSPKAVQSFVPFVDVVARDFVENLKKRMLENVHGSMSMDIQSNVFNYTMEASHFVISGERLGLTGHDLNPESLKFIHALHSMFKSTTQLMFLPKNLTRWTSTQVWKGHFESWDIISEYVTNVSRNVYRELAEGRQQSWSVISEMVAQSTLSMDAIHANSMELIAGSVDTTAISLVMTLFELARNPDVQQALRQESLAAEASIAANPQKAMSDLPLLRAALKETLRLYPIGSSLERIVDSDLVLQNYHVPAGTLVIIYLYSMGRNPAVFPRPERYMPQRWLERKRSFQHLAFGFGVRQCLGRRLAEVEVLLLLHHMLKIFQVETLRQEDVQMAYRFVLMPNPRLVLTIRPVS
As to the kind of experiment: Inhibition of 11-hydroxylase activity in Sprague-Dawley rat adrenal gland. Type of series: tissue-based. The gist of the method: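 Mitochondrial fraction from SD rat adrenal glands, 4 µg protein, in 200 mM mannitol, 4.5 mM HEPES, 2.3 mM K phosphate pH 7.4, 0.1 mM EDTA, 0.03% BSA, 4.5 mM NADPH, 11 mM CaCl2. Substrate 10 nM [1,2-3H]-11-deoxycortisol. Test compound 1–1000 nM, diluted in DMF. Incubated 30 min at 37 °C, stopped with ethyl acetate. Final concentrations.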

A short description of series [3]: Oral bioavailability in Crl:CD(SD)IGS rat at 10 mg/kg by HPLC analysis. Type of series: ADME, organism-based. As to conditions: in vivo. The gist of the method:
as §2

A further series has as its target Cytochrome P450 3A4 (Homo sapiens, UniProt P08684). Briefly: Inhibition of human CYP3A4. Type of series: ADME.
Series [4] can be described thus: AUC (0 to 24 hrs) in Crl:CD(SD)IGS rat at 10 mg/kg, po by HPLC analysis. Type of series: ADME, organism-based. On the set-up: time < 24 hr, dose 10 mg/kg, route oral. As to conditions: plasma. The gist of the method: (§3)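 Male non-fasted 8-week-old rats, n = 3; 1 mg/kg IV or 10 mg/kg oral. Plasma sampled at 5, 10, 15, 30 min and 1, 2, 4, 8, 24 h after IV dosing, or at 15, 30 min and 1, 2, 4, 8, 24 h after oral dosing. Plasma deproteinized with acetonitrile, dried under N₂, taken up in mobile phase, and analysed by reverse-phase HPLC on an ODS column.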

Series [5] deals with T4, Steroid 17-alpha-hydroxylase/17,20 lyase (Rattus norvegicus, UniProt P11715).
T4 sequence (P11715 whole entry): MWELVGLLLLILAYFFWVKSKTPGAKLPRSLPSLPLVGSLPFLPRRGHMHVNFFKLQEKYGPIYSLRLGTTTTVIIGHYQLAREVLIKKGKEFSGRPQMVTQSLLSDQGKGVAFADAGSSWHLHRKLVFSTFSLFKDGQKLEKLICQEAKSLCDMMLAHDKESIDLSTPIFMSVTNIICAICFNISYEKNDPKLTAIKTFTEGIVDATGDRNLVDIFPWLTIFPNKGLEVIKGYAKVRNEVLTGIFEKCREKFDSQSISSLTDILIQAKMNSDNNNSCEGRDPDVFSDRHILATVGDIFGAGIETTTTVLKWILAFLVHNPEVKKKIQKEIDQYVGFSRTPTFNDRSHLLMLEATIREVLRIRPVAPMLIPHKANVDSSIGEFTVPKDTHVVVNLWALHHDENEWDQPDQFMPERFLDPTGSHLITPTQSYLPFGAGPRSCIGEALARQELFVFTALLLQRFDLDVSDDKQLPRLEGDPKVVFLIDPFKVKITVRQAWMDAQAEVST
Briefly: Inhibition of 17,20 lyase activity in Sprague-Dawley rat testicular microsomes. On the set-up: species or system Testis. Put shortly:
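Testicular microsomes from 13-week-old male SD rats (7 µg protein) in 75 mM phosphate buffer, pH 7.4, with 10 nM [1,2-3H]-17α-hydroxyprogesterone, 5 mM NADPH, and 1–1000 nM test compound (all final). Compounds were diluted in DMF and then in water. Incubation ran 15 min at 37 °C and was stopped with ethyl acetate. IC50 is the concentration that halves product formation.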

Series [6] is described as follows: Cmax in Crl:CD(SD)IGS rat at 10 mg/kg, po by HPLC analysis. Type of series: ADME, organism-based. On the set-up: dose 10 mg/kg, route oral. As to conditions: in vivo. The gist of the method:
as §2

The target of a further series is Cytochrome P450 2D6 (Homo sapiens, UniProt P10635). As to the kind of experiment: Inhibition of human CYP2D6. The class given is ADME. Put shortly:
as §1

A short description of series [7]: AUC (0 to 24 hrs) in Crl:CD(SD)IGS rat at 1 mg/kg, iv by HPLC analysis. The class given is ADME, organism-based. Details: time < 24 hr, dose 1 mg/kg, route intravenous. The following applies: plasma. Put shortly: as §3

For orientation: IC50 means the concentration at which inhibition is half-maximal. By Tmax is commonly meant the time from dosing to the highest level. By AUC(0-t) is commonly meant exposure summed from dosing to a finite time, without extrapolation to infinity. Read a high AUC(0-t) as more exposure. As usually defined, the Cmax is the maximum level reached in the sampled fluid or tissue.

Cytochrome P450 2D6, sequence (P10635 whole entry): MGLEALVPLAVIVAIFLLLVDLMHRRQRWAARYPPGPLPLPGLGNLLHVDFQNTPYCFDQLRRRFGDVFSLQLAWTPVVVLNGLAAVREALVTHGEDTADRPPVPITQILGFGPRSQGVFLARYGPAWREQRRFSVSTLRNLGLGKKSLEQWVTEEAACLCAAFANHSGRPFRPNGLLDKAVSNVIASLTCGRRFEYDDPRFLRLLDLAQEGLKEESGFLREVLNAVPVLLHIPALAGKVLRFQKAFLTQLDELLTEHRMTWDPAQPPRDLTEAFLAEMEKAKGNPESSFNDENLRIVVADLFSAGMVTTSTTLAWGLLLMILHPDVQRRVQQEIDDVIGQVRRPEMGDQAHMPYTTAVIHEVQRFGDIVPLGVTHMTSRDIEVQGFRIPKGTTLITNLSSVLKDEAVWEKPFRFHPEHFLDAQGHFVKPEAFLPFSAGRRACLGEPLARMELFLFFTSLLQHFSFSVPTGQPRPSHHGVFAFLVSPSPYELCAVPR
Cytochrome P450 3A4, sequence (P08684 whole entry): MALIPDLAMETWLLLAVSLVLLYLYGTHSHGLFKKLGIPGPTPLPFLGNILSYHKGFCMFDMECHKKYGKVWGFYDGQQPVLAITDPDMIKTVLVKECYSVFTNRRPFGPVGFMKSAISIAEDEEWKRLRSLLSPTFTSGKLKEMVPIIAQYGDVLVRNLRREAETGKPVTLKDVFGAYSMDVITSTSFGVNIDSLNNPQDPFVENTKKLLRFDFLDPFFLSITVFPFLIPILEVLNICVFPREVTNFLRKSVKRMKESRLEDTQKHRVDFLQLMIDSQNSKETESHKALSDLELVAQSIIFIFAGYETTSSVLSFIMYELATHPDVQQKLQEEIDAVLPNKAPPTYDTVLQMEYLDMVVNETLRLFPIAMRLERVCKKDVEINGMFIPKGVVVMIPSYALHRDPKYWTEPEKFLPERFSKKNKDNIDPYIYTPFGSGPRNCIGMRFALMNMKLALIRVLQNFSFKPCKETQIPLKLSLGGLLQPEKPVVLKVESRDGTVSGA

In the case of `CC(C)[C@](O)(c1ccc2c3c(ccc2c1)C(=O)N(C)C3)c1cnc[nH]1`, the IC50 in [1] is 0.019 µM; against Cytochrome P450 2C9 it was less than 3 µM; at Cytochrome P450 2C8, 28 µM; on Cytochrome P450c11B3, greater than 1 µM; on Cytochrome P450 3A4 it was greater than 10 µM; in [5], less than 0.01 µM. At Cytochrome P450 2D6, this molecule showed an IC50 greater than 30 µM. The Tmax in series [2] was 25.2 min. Further, in series [3], the bioavailability was found to be 128%. For the same molecule, the area under the curve AUC(0-t) at 24 h is 7320 ng·h/mL in series [4] and 573 ng·h/mL in series [7]. Besides, the Cmax in series [6] was 2940 ng/mL.
